ChEMBL document CHEMBL3616437, “Thiazole compounds with activity against Cryptococcus gattii and Cryptococcus neoformans in vitro” (Eur J Med Chem, 2015)
Calls of active or inactive are those of the source. The rule behind the calls is not given here.

Tests used:
Cryptococcus neoformans [1] = assay: Antifungal activity against Cryptococcus gattii ATCC 24065 assessed as reduction in cell viability at 1.9 uM after 6 to 72 hrs by MTT assay; format: functional, Cryptococcus bacillisporus
[2] = test system: Cryptococcus gattii species complex; assay: Antifungal activity against Cryptococcus gattii L28/02 assessed as reduction in cell viability at 1.9 uM after 6 to 72 hrs by MTT assay; format: functional, Cryptococcus bacillisporus
[3] = test system: Cryptococcus gattii species complex; assay: Antifungal activity against Cryptococcus gattii ICB181 assessed as reduction in cell viability at 1.9 uM after 6 to 72 hrs by MTT assay; format: functional, Cryptococcus bacillisporus
[4] = test system: Cryptococcus gattii species complex; assay: Antifungal activity against Cryptococcus gattii 23/10993 assessed as reduction in cell viability at 1.9 uM after 6 to 72 hrs by MTT assay; format: functional, Cryptococcus bacillisporus
[5] = test system: Cryptococcus gattii species complex; assay: Antifungal activity against Cryptococcus gattii 547/OTTI-97-PI-10 assessed as reduction in cell viability at 1.9 uM after 6 to 72 hrs by MTT assay; format: functional, Cryptococcus bacillisporus
Cryptococcus neoformans [6] = assay: Antifungal activity against Cryptococcus neoformans 96806 assessed as reduction in cell viability at 1.9 uM after 6 to 72 hrs by MTT assay; format: functional
[7] = test system: Cryptococcus gattii species complex; assay: Antifungal activity against Cryptococcus gattii LMM818 assessed as reduction in cell viability at 1.9 uM after 6 to 72 hrs by MTT assay; format: functional, Cryptococcus bacillisporus
[8] = test system: Cryptococcus gattii species complex; assay: Antifungal activity against Cryptococcus gattii L27/01 assessed as reduction in cell viability at 1.9 uM after 6 to 72 hrs by MTT assay; format: functional, Cryptococcus bacillisporus
[9] = test system: Cryptococcus gattii species complex; assay: Antifungal activity against Cryptococcus gattii 1913ER assessed as reduction in cell viability at 1.9 uM after 6 to 72 hrs by MTT assay; format: functional, Cryptococcus bacillisporus
Cryptococcus neoformans [10] = assay: Antifungal activity against Cryptococcus neoformans 27JF assessed as reduction in cell viability at 0.12 uM after 6 to 72 hrs by MTT assay; format: functional
Cryptococcus neoformans [11] = assay: Antifungal activity against Cryptococcus neoformans ATCC 24067 assessed as reduction in cell viability at 0.12 uM after 6 to 72 hrs by MTT assay; format: functional
Cryptococcus neoformans [12] = assay: Antifungal activity against Cryptococcus neoformans LMM820 assessed as reduction in cell viability at 0.12 uM after 6 to 72 hrs by MTT assay; format: functional
Cryptococcus neoformans [13] = assay: Antifungal activity against Cryptococcus neoformans WP assessed as reduction in cell viability at 0.9 uM after 6 to 72 hrs by MTT assay; format: functional
[14] = test system: Cryptococcus gattii species complex; assay: Antifungal activity against Cryptococcus gattii L27/01 assessed as reduction in ergosterol content at MIC after 24 hrs by spectrophotometric analysis in presence of amphotericin B; format: functional, organism-based; settings: Cryptococcus bacillisporus
Summary of the method: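 Pellet washed and weighed, then saponified in 25% ethanolic KOH at 85°C for 1 h. Extracted with water and n-heptane, read at 282 and 230 nm. Ergosterol taken from a standard curve and expressed as % of growth control.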

Cryptococcus neoformans [15] = assay: Antifungal activity against Cryptococcus neoformans VM-MCMMPI assessed as reduction in cell viability at 0.9 uM after 6 to 72 hrs by MTT assay; format: functional
[16] = test system: Cryptococcus gattii species complex; assay: Antifungal activity against Cryptococcus gattii 23/10993 assessed as reduction in cell viability at 3.9 uM after 6 to 72 hrs by MTT assay; format: functional, Cryptococcus bacillisporus
[17] = test system: Cryptococcus gattii species complex; assay: Antifungal activity against Cryptococcus gattii 196L/03 assessed as reduction in cell viability at 3.9 uM after 6 to 72 hrs by MTT assay; format: functional, Cryptococcus bacillisporus
[18] = test system: Cryptococcus gattii species complex; assay: Antifungal activity against Cryptococcus gattii LMM818 assessed as reduction in cell viability at 3.9 uM after 6 to 72 hrs by MTT assay; format: functional, Cryptococcus bacillisporus
[19] = Selectivity index, ratio of IC50 for C57BL/6 mouse peritoneal macrophages to MIC for Cryptococcus gattii ATCC 24065
Cryptococcus neoformans [20] = assay: Antifungal activity against Cryptococcus neoformans 96806 assessed as reduction in cell viability at 3.9 uM after 6 to 72 hrs by MTT assay; format: functional
Cryptococcus neoformans [21] = assay: Antifungal activity against Cryptococcus neoformans WP assessed as reduction in cell viability at 3.9 uM after 6 to 72 hrs by MTT assay; format: functional
[22] = test system: Cryptococcus gattii species complex; assay: Antifungal activity against Cryptococcus gattii L24/01 assessed as reduction in cell viability at 3.9 uM after 6 to 72 hrs by MTT assay; format: functional, Cryptococcus bacillisporus
Cryptococcus neoformans [23] = assay: Antifungal activity against Cryptococcus neoformans LMM820 assessed as reduction in cell viability at 3.9 uM after 6 to 72 hrs by MTT assay; format: functional
Cryptococcus neoformans [24] = assay: Antifungal activity against Cryptococcus neoformans ATCC 62066 assessed as reduction in cell viability at 3.9 uM after 6 to 72 hrs by MTT assay; format: functional
Cryptococcus neoformans [25] = assay: Antifungal activity against Cryptococcus neoformans 27JF assessed as reduction in cell viability at 3.9 uM after 6 to 72 hrs by MTT assay; format: functional
Cryptococcus neoformans [26] = assay: Antifungal activity against Cryptococcus neoformans VM-MCMMPI assessed as reduction in cell viability at 3.9 uM after 6 to 72 hrs by MTT assay; format: functional
[27] = test system: Cryptococcus gattii species complex; assay: Antifungal activity against Cryptococcus gattii ICB181 assessed as reduction in cell viability at 3.9 uM after 6 to 72 hrs by MTT assay; format: functional, Cryptococcus bacillisporus
Cryptococcus neoformans [28] = assay: Antifungal activity against Cryptococcus neoformans ATCC 24067 assessed as reduction in cell viability at 3.9 uM after 6 to 72 hrs by MTT assay; format: functional
[29] = test system: Cryptococcus bacillisporus; assay: Antifungal activity against Cryptococcus gattii ATCC 32608 assessed as reduction in cell viability at 3.9 uM after 6 to 72 hrs by MTT assay; format: functional
Cryptococcus neoformans [30] = assay: Antifungal activity against Cryptococcus neoformans F10 assessed as reduction in cell viability at 3.9 uM after 6 to 72 hrs by MTT assay; format: functional
Cryptococcus neoformans [31] = assay: Antifungal activity against Cryptococcus neoformans ATCC 28957 assessed as reduction in cell viability at 3.9 uM after 6 to 72 hrs by MTT assay; format: functional
Cryptococcus neoformans [32] = assay: Antifungal activity against Cryptococcus neoformans 28JF assessed as reduction in cell viability at 3.9 uM after 6 to 72 hrs by MTT assay; format: functional
[33] = test system: Cryptococcus gattii species complex; assay: Antifungal activity against Cryptococcus gattii 547/OTTI-97-PI-10 assessed as reduction in cell viability at 26 uM after 6 to 72 hrs by MTT assay; format: functional, Cryptococcus bacillisporus
Summary of the method: (§1)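 Time-kill setup: colonies from two 48 h, 35°C SDA passages were suspended in saline to 70% transmittance at 530 nm. They were then diluted to 1-5 x10^3 cells/mL in RPMI with L-glutamine buffered to pH 7.0 with 0.165 M MOPS. Plates were incubated at 35°C for 0-72 h, then MTT (5.0 mg/mL) was added for 3 h. After isopropanol, absorbance was read at 490 nm. Drug-free controls were included, results were confirmed by SDA colony counts, and assays were run in triplicate.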

[34] = test system: Cryptococcus gattii species complex; assay: Antifungal activity against Cryptococcus gattii ICB181 assessed as reduction in cell viability at 26 uM after 6 to 72 hrs by MTT assay; format: functional, Cryptococcus bacillisporus; summary of the method: as §1
Cryptococcus neoformans [35] = assay: Antifungal activity against Cryptococcus neoformans LMM820 assessed as reduction in cell viability at 26 uM after 6 to 72 hrs by MTT assay; format: functional; summary of the method: as §1
Cryptococcus neoformans [36] = assay: Antifungal activity against Cryptococcus neoformans ATCC 62066 assessed as reduction in cell viability at 26 uM after 6 to 72 hrs by MTT assay; format: functional; summary of the method: as §1

Structure (SMILES): C(=N\Nc1nc(-c2ccccc2)cs1)/C1CCCCC1
- Activity (Cryptococcus neoformans [1]): 90%
- Activity [2]: 90%
- Activity [3]: 90%
- Activity [4]: 90%
- Activity [5]: 90%
- Activity (Cryptococcus neoformans [6]): 90%
- Activity [7]: 90%
- Activity [8]: 90%
- Activity [9]: 90%

Structure (SMILES): C[C@@H]1[C@H](O)[C@@H](C)/C=C/C=C/C=C/C=C/C=C/C=C/C=C/[C@H](O[C@@H]2O[C@H](C)[C@@H](O)[C@H](N)[C@@H]2O)C[C@@H]2O[C@](O)(C[C@@H](O)C[C@@H](O)[C@H](O)CC[C@@H](O)C[C@@H](O)CC(=O)O[C@H]1C)C[C@H](O)[C@H]2C(=O)O [AMPHOTERICIN B]
- Activity (Cryptococcus neoformans [10]): 90%
- Activity (Cryptococcus neoformans [11]): 90%
- Activity (Cryptococcus neoformans [12]): 90%

Structure (SMILES): COc1ccc(-c2csc(N/N=C(\C)CCO)n2)cc1
- Activity (Cryptococcus neoformans [1]): 90%
- Activity [2]: 90%
- Activity [3]: 90%
- Activity (Cryptococcus neoformans [13]): 90%
- Activity [4]: 90%
- Activity [5]: 90%
- Activity [14]: inactive
- Activity [7]: 90%
- Activity (Cryptococcus neoformans [15]): 90%
- Activity [8]: 90%
- Activity [9]: 90%

Structure (SMILES): COc1ccc(-c2csc(N/N=C/C3CCCCC3)n2)cc1
- Activity [16]: 80%
- Activity [17]: 80%
- Activity [18]: 80%
- Ratio [19]: 25.64
- Activity (Cryptococcus neoformans [20]): 80%
- Activity (Cryptococcus neoformans [21]): 80%
- Activity [22]: 80%
- Activity (Cryptococcus neoformans [23]): 80%
- Activity (Cryptococcus neoformans [24]): 80%
- Activity (Cryptococcus neoformans [25]): 80%
- Activity (Cryptococcus neoformans [26]): 80%
- Activity [27]: 80%
- Activity (Cryptococcus neoformans [28]): 80%
- Activity [29]: 80%
- Activity (Cryptococcus neoformans [30]): 80%
- Activity (Cryptococcus neoformans [31]): 80%
- Activity (Cryptococcus neoformans [32]): 80%

Structure (SMILES): c1ccc(-c2csc(NN=C3CCCC3)n2)cc1
- Activity [16]: 80%
- Activity [17]: 80%
- Activity [18]: 80%
- Activity (Cryptococcus neoformans [20]): 80%
- Activity (Cryptococcus neoformans [21]): 80%
- Activity [22]: 80%
- Activity (Cryptococcus neoformans [23]): 80%
- Activity (Cryptococcus neoformans [24]): 80%
- Activity (Cryptococcus neoformans [25]): 80%
- Activity (Cryptococcus neoformans [26]): 80%
- Activity [27]: 80%
- Activity (Cryptococcus neoformans [28]): 80%
- Activity [29]: 80%
- Activity (Cryptococcus neoformans [30]): 80%
- Activity (Cryptococcus neoformans [31]): 80%
- Activity (Cryptococcus neoformans [32]): 80%

Structure (SMILES): OC(Cn1cncn1)(Cn1cncn1)c1ccc(F)cc1F [FLUCONAZOLE]
- Ratio [19]: 7.87
- Activity [33]: 80%
- Activity [34]: 80%
- Activity (Cryptococcus neoformans [35]): 80%
- Activity (Cryptococcus neoformans [36]): 80%
